pIC50: −log10 of the molar value. “And” between values parts separate entries of the source, which are not always exact repeats. Equal entries are not always repeated. The source made the active and inactive calls. The calls are words filed in the database; no cut-off is given here.
Key:
[1] = system: Calf thymus DNA; assay: DNA dissociation constant was determined from calf thymus; type: functional; conditions: Bos taurus
Summary of the method: (§1)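 Stopped-flow SDS-sequestration assay. Sonicated calf thymus DNA (400 µM base pairs) and 20 µM drug in 0.1 SHE buffer (2 mM HEPES, 10 µM EDTA, 99.4 mM NaCl, pH 7.0) were mixed 1:1 with 20 mM SDS at 20 °C. Absorbance decay was deconvoluted into exponential time constants by curve stripping. At least six runs were averaged; ratios were taken between time constants.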

[2] = system: Nucleic Acid; assay: Difference between log K of (AT) and log K of (GC) DNA binding; type: nucleic-acid assay
[3] = system: Calf thymus DNA; assay: Ratio T3/T2 of DNA dissociation constant from calf thymus; type: functional; conditions: Bos taurus; summary of the method: as §1
[4] = system: Calf thymus DNA; assay: Logarithm of association constant for binding to DNA by ethidium displacement; type: nucleic-acid assay; conditions: Bos taurus
[5] = system: Calf thymus DNA; assay: Ratio T2/T1 of DNA dissociation constant from calf thymus; type: functional; conditions: Bos taurus; summary of the method: as §1
[6] = system: Calf thymus DNA; assay: DNA dissociation constant from calf thymus; type: functional; conditions: Bos taurus; summary of the method: as §1
[7] = system: P388; assay: Compound administered intraperitoneally was evaluated for optimal dose (OD) given per day after inoculation of 10e 6 P388 leukemia cells for highest nontoxic dose; type: functional, Mus musculus
[8] = system: Calf thymus DNA; assay: Ratio T4/T3 of DNA dissociation constant from calf thymus; type: functional; conditions: Bos taurus; summary of the method: as §1
[9] = system: P388; assay: Percentage increase in life span treated animals over those of controls injected with P388 leukemia cells; type: functional, Mus musculus
[10] = system: P388; assay: Percentage increase in life span treated animals over those of controls injected with P388 leukemia cells; NA means no activity (ILS <20%) at all dose levels; type: functional; conditions: Mus musculus
[11] = system: P388; assay: Percentage increase in life span treated animals over those of controls injected with P388 leukemia cells; NA means no activity (ILS<20%) at all dose levels; type: functional; conditions: Mus musculus
[12] = system: L1210; assay: Evaluated for concentration which when added to cultures of L1210 leukemia cells for a period of 70 hr reduces cell numbers of 50% of control cultures; type: functional, cell-based; conditions: Mus musculus, L1210, 70 h
[13] = system: Calf thymus DNA; assay: Ratio of DNA dissociation constant from calf thymus; type: functional; conditions: Bos taurus; summary of the method: as §1
[14] = system: P388; assay: Percentage increase in life span treated animals over those of controls injected with P388 leukemia cells;NA means no activity (ILS<20%) at all dose levels; type: functional; conditions: Mus musculus
[15] = system: Calf thymus DNA; assay: Ratio T3/T2 of DNA dissociation constant of poly(dG-dC) from calf thymus; type: functional; conditions: Bos taurus
[16] = system: Calf thymus DNA; assay: Dissociation constant of poly(dG-dC)DNA binding in calf thymus; type: functional; conditions: Bos taurus
[17] = system: Calf thymus DNA; assay: Dissociation constant of poly(dG-dC)DNA in calf thymus; type: functional; conditions: Bos taurus
[18] = system: Calf thymus DNA; assay: Ratio T2/T1 of DNA dissociation constant of poly(dG-dC) from calf thymus; type: functional; conditions: Bos taurus
[19] = system: P388; assay: Percentage increase in life span treated animals over those of controls injected with P388 leukemia cells; Na means no activity (ILS<20%) at all dose levels; type: functional; conditions: Mus musculus
[20] = system: L1210 (mouse leukemia cells); assay: Ability to inhibit growth of mouse leukemia L1210 cells

## CN(C)CCCCCNC(=O)c1cccc2c(N)c3ccccc3nc12
[1]
  Time constant T2: 16 ms
[2]
  Log K delta: 0
[3]
  Ratio: 3.6
[4]
  Log K: 7.45
[5]
  Ratio: 4
[6]
  Time constant T1: 4 ms
  Time constant T3: 58 ms

## CCN(CC)CCNC(=O)c1cccc2c(N)c3ccccc3nc12
[7]
  OD: 5.9 mg/kg
[1]
  Time constant T2: 13 ms
[2]
  Log K delta: 0.33
[8]
  Ratio: 5.5
[3]
  Ratio: 3.9
[4]
  Log K: 7.26 and 7.59
[9]
  ILS: 70
[5]
  Ratio: 4.3
[6]
  Time constant T1: 3 ms
  Time constant T3: 51 ms
  Time constant T4: 280 ms

## COc1cccc2c(N)c3cccc(C(=O)NCCN(C)C)c3nc12
[1]
  Time constant T2: 69 ms
[2]
  Log K delta: 0.21
[8]
  Ratio: 3.6
[3]
  Ratio: 4.3
[4]
  Log K: 7.62 and 7.83
[9]
  ILS: 81
[5]
  Ratio: 4.1
[6]
  Time constant T1: 17 ms
  Time constant T3: 299 ms
  Time constant T4: 1080 ms

## COc1ccc2c(N)c3ccccc3nc2c1C(=O)NCCN(C)C
[1]
  Time constant T2: 20 ms
[2]
  Log K delta: -0.09
[3]
  Ratio: 4.4
[4]
  Log K: 7.21 and 7.12
[5]
  Ratio: 2.9
[6]
  Time constant T1: 7 ms
  Time constant T3: 87 ms
[10]
  ILS: inactive

## CN(C)CCNC(=O)c1ccc2nc3ccccc3c(N)c2c1
[7]
  OD: 12.5 mg/kg
[1]
  Time constant T2: 27 ms
[2]
  Log K delta: 0.47
[3]
  Ratio: 3.37
[4]
  Log K: 7.08 and 7.55
[11]
  ILS: inactive
[5]
  Ratio: 2.7
[6]
  Time constant T1: 10 ms
  Time constant T3: 90 ms

## CN(C)CCN(C)C(=O)c1cccc2c(N)c3ccccc3nc12
[7]
  OD: 30 mg/kg
[1]
  Time constant T2: 11 ms
[2]
  Log K delta: 0
[4]
  Log K: 6.37
[5]
  Ratio: 5.5
[12]
  pIC50: 5.28
[6]
  Time constant T1: 2 ms
[10]
  ILS: inactive

## Nc1c2ccccc2nc2c(C(=O)NCCNCCO)cccc12
[7]
  OD: 20 mg/kg
[13]
  Ratio: 3.4 and 2.9 and 4.4
[1]
  Time constant T2: 17 ms
[2]
  Log K delta: 0.39
[4]
  Log K: 7.34 and 7.73
[9]
  ILS: 73
[6]
  Time constant T1: 5 ms
  Time constant T3: 49 ms
  Time constant T4: 214 ms

## CN(C)CCCCCCNC(=O)c1cccc2c(N)c3ccccc3nc12
[1]
  Time constant T2: 19 ms
[2]
  Log K delta: -0.01
[3]
  Ratio: 4.2
[4]
  Log K: 7.41 and 7.4
[5]
  Ratio: 4.8
[6]
  Time constant T1: 4 ms
  Time constant T3: 80 ms

## CN(C)CCNC(=O)c1cccc2c(N)c3ccccc3nc12
[9]
  ILS: 98

## COc1ccc(C(=O)NCCN(C)C)c2nc3ccccc3c(N)c12
[1]
  Time constant T2: 102 ms
[2]
  Log K delta: 0.21
[8]
  Ratio: 6.4
[3]
  Ratio: 3.5
[4]
  Log K: 7.31 and 7.52
[9]
  ILS: 27
[5]
  Ratio: 4.6
[12]
  pIC50: 9.22
[6]
  Time constant T1: 22 ms
  Time constant T3: 355 ms
  Time constant T4: 2270 ms

## COc1ccc2c(N)c3cccc(C(=O)NCCN(C)C)c3nc2c1
[1]
  Time constant T2: 83 ms
[2]
  Log K delta: 0.38
[8]
  Ratio: 3.7
[3]
  Ratio: 3.3
[4]
  Log K: 7.33 and 7.71
[5]
  Ratio: 3.2
[6]
  Time constant T1: 26 ms
  Time constant T3: 271 ms
  Time constant T4: 1000 ms
[10]
  ILS: inactive

## COc1cc(C(=O)NCCN(C)C)c2nc3ccccc3c(N)c2c1
[1]
  Time constant T2: 79 ms
[2]
  Log K delta: 0.76
[8]
  Ratio: 6.6
[3]
  Ratio: 3.9
[9]
  ILS: 72
[5]
  Ratio: 4
[6]
  Time constant T1: 20 ms
  Time constant T3: 311 ms
  Time constant T4: 2050 ms

## Nc1c2ccccc2nc2c(C(=O)NCCN3CCOCC3)cccc12
[7]
  OD: 30 mg/kg
[1]
  Time constant T2: 40 ms
[2]
  Log K delta: 0.29
[8]
  Ratio: 4.4
[3]
  Ratio: 3.3
[4]
  Log K: 7.29 and 7.58
[5]
  Ratio: 10
[6]
  Time constant T1: 4 ms
  Time constant T3: 135 ms
  Time constant T4: 590 ms
[14]
  ILS: inactive

## COc1cccc2nc3c(C(=O)NCCN(C)C)cccc3c(N)c12
[1]
  Time constant T2: 30 ms
[2]
  Log K delta: -0.18
[3]
  Ratio: 5.6
[4]
  Log K: 7.68 and 7.55
[5]
  Ratio: 5
[6]
  Time constant T1: 6 ms
  Time constant T3: 168 ms
[10]
  ILS: inactive

## CN(C)CCCCNC(=O)c1cccc2c(N)c3ccccc3nc12
[1]
  Time constant T2: 16 ms
[2]
  Log K delta: -0.06
[15]
  Ratio: 3.3
[16]
  Time constant T1: 4 ms
[3]
  Ratio: 3.3
[17]
  Time constant T2: 26 ms
  Time constant T3: 86 ms
[4]
  Log K: 7.49 and 7.43
[5]
  Ratio: 4
[12]
  pIC50: 6.37
[18]
  Ratio: 6.5
[6]
  Time constant T1: 4 ms
  Time constant T3: 52 ms

## CN(C)CCNS(=O)(=O)c1cccc2c(N)c3ccccc3nc12
[7]
  OD: 65 mg/kg
[1]
  Time constant T2: 21 ms
[19]
  ILS: inactive
[5]
  Ratio: 4.2
[6]
  Time constant T1: 5 ms
[20]
  pIC50: 4.89

## CN(C)CCNC(=O)c1ccc2c(N)c3ccccc3nc2c1
[7]
  OD: 250 mg/kg
[1]
  Time constant T2: 27 ms
[2]
  Log K delta: 0.48
[3]
  Ratio: 3.6
[4]
  Log K: 7.18 and 7.66
[11]
  ILS: inactive
[5]
  Ratio: 4.5
[6]
  Time constant T1: 6 ms
  Time constant T3: 98 ms

## COc1ccc2nc3c(C(=O)NCCN(C)C)cccc3c(N)c2c1
[1]
  Time constant T2: 25 ms
[2]
  Log K delta: 0.02
[8]
  Ratio: 5.2
[3]
  Ratio: 2.6
[4]
  Log K: 7.64 and 7.66
[5]
  Ratio: 2.8
[6]
  Time constant T1: 9 ms
  Time constant T3: 64 ms
  Time constant T4: 330 ms
[10]
  ILS: inactive

## Nc1c2ccccc2nc2ccccc12 [AMINACRINE]
[7]
  OD: 20 mg/kg
[1]
  Time constant T2: 15 ms
[2]
  Log K delta: 0.07
[4]
  Log K: 6.08 and 6.11
[5]
  Ratio: 6.3
[12]
  pIC50: 5.59
[6]
  Time constant T1: 2.5 ms

## CN(C)CCCNC(=O)c1cccc2c(N)c3ccccc3nc12
[7]
  OD: 50 mg/kg
[1]
  Time constant T2: 15 ms
[2]
  Log K delta: 0.09
[3]
  Ratio: 2.9
[4]
  Log K: 7.51 and 7.6
[11]
  ILS: inactive
[5]
  Ratio: 3.8
[6]
  Time constant T1: 4 ms
  Time constant T3: 44 ms

Reference: ChEMBL document CHEMBL1123739, “Relationships between DNA-binding kinetics and biological activity for the 9-aminoacridine-4-carboxamide class of antitumor agents” (J Med Chem, 1987)
